Results as given in paper PMC7678623 (Angewandte Chemie (International ed. in English), 2019).

Legend:
Assay type in all cases: cell-based
[1] = tested on: IKZF1/3; assay: Immunoblot for IKZF1/3 degradation in Jurkat cells; settings: 4h, Figure 3
[2] = tested on: CDK4/6; assay: Immunoblot for CDK4/6 degradation in Jurkat cells; settings: WT Jurkat cells, 4h, Figure 3
How it was run: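 Jurkat cells, which express both CDK4 and CDK6, were treated for 4h with test compound at 1 µM. The test compounds were degraders built on each of three CDK4/6 inhibitor scaffolds. CDK4 and CDK6 protein levels were then assessed by immunoblot.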

[3] = tested on: Molt4 cells; assay: Multiplexed MS-based quantitative proteomics; settings: 250 nM, 5h
[4] = tested on: CDK4/6, IKZF1/3, phosphorylated Rb; assay: Immunoblots in Granta-519 cells; settings: 1 µM, 1d
[5] = tested on: wildtype and Crbn−/− Jurkat cells; assay: Cell cycle profile by propidium iodide staining of DNA content; settings: 100 nM, 24h
How it was run: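 Wildtype and Crbn−/− Jurkat cells were exposed to 100 nM test compound for 24h, alongside a parent CDK4/6 inhibitor and an imide CRBN ligand as comparators. Cells were stained with propidium iodide for DNA content, and cell cycle distribution was read from fluorescence histograms and then quantitated.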

Structure (SMILES): CN(C)C(=O)c1cc2cnc(Nc3ccc(N4CCN(CCCCNC(=O)CNc5cccc6c5C(=O)N(C5CCC(=O)NC5=O)C6=O)CC4)cn3)nc2n1C1CCCC1 (centres unmarked) [BSJ-01–187]
- IKZF1/3 degradation (immunoblot) [1]: induced degradation of IKZF1/3
- CDK4 and CDK6 degradation selectivity (immunoblot) [2]: selectively degraded CDK4

Structure (SMILES): CC(=O)c1c(C)c2cnc(Nc3ccc(N4CCN(CCOCCOCCOCCNC(=O)COc5cccc6c5C(=O)N(C5CCC(=O)NC5=O)C6=O)CC4)cn3)nc2n(C2CCCC2)c1=O (centres unmarked) [BSJ-03–123]
- IKZF1/3 degradation (immunoblot) [1]: none of which induced IKZF1/3 degradation
- proteome-wide degradation selectivity [3]: loss of CDK6, but not CDK4 or IKZF1/3
- CDK4 and CDK6 degradation selectivity (immunoblot) [2]: selective CDK6 degrader

Structure (SMILES): CC(=O)c1c(C)c2cnc(Nc3ccc(N4CCN(CCCCNC(=O)COc5cccc6c5C(=O)N(C5CCC(=O)NC5=O)C6=O)CC4)cn3)nc2n(C2CCCC2)c1=O (centres unmarked) [BSJ-03–204]
- IKZF1/3 degradation (immunoblot) [1]: none of which induced IKZF1/3 degradation
- proteome-wide degradation selectivity [3]: selective for CDK4/6 degradation
- CDK4 and CDK6 degradation selectivity (immunoblot) [2]: dual CDK4/6 degrader
- CDK4/6 and IKZF1/3 protein loss (immunoblot) [4]: only resulted in degradation of CDK4/6

Structure (SMILES): CN(C)C(=O)c1cc2cnc(Nc3ccc(N4CCN(CCCCNC(=O)COc5cccc6c5C(=O)N(C5CCC(=O)NC5=O)C6=O)CC4)cn3)nc2n1C1CCCC1 (centres unmarked) [BSJ-04–132]
- IKZF1/3 degradation (immunoblot) [1]: none of which induced IKZF1/3 degradation
- CDK4 abundance change [3]: ~ 1.9 fold change
- proteome-wide degradation selectivity [3]: its level was reduced to a greater extent than those of CDK6, IKZF1 and IKZF3
- CDK4 and CDK6 degradation selectivity (immunoblot) [2]: selective CDK4 degrader

Structure (SMILES): CC(=O)c1c(C)c2cnc(Nc3ccc(N4CCN(CC(=O)NCCOCCOCCOCCNc5cccc6c5C(=O)N(C5CCC(=O)NC5=O)C6=O)CC4)cn3)nc2n(C2CCCC2)c1=O (centres unmarked) [YKL-06–102]
- IKZF1/3 degradation (immunoblot) [1]: induced degradation of IKZF1/3
- CDK4 and CDK6 degradation selectivity (immunoblot) [2]: induced selective degradation of CDK6

Structure (SMILES): Nc1cccc2c1CN(C1CCC(=O)NC1=O)C2=O (centres unmarked) [lenalidomide]
- cell cycle effect (G1 arrest) ([5]; Crbn−/− Jurkat cells): had no effect
- cell cycle effect (G1 arrest) ([5]; wildtype Jurkat cells): had no effect

Structure (SMILES): CC(=O)c1c(C)c2cnc(Nc3ccc(N4CCNCC4)cn3)nc2n(C2CCCC2)c1=O [palbociclib]
- cell cycle effect (G1 arrest) ([5]; Crbn−/− Jurkat cells): induced profound G1 arrest in both cell lines
- cell cycle effect (G1 arrest) ([5]; wildtype Jurkat cells): induced profound G1 arrest in both cell lines
- levels of phosphorylated Rb (immunoblot) [4]: reduced levels of phosphorylated Rb
